Results reported in the EternaBench riboswitch data.

Test system: MS2 coat protein
Assay: apparent Kd, MS2 coat protein; higher = weaker binding; RNA-MaP array; FMN 200 µM where present
In short: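 Green signal was scaled to red-channel RNA signal and control-cluster median Fmax, and the apparent Kd was taken as the median of filtered per-cluster binding-curve fits. The binding series used SNAP-549-labelled MS2 coat protein from 0.7 or 1.5 nM, doubling to 3 µM, on designs transcribed by stalled E. coli RNA polymerase on Illumina sequencing-chip clusters. Each series ran without and then with constant ligand in 100 mM Tris-HCl pH 7.5, 80 mM KCl, 4 mM MgCl2, BSA, DTT, yeast tRNA and Tween-20.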

[1] = designed as: OFF switch for flavin mononucleotide, no ligand
[2] = ligand present: flavin mononucleotide, designed as: OFF switch for flavin mononucleotide
[3] = designed as: ON switch for flavin mononucleotide, no ligand
[4] = ligand present: flavin mononucleotide, designed as: ON switch for flavin mononucleotide

Row | Sequence | apparent Kd [1] | apparent Kd [2] | apparent Kd [3] | apparent Kd [4]
1 | AUCAGCUCGACAGGAUAUACAUCACUGCUUCGGCAGUGUAUCUUAAUAACAUGAGGAUCACCCAUGUAGAAGGGUCGAGCUGAU | 17.8 nM | 31.6 nM |  | 
2 | AUCAGCUCGUCAGGAUAUACAACACUGCUUCGGCAGUAUGAUAAGAUAACAUGAGGAUCACCCAUGUAGAAGGGACGAGCUGAU | 6.99 nM | 9.17 nM |  | 
3 | AUCAGCUCGUCAGGAUAUACAUCACUGCUUCGGCAGUGUGGUAAGGUCACAUGAGGAUCACCCAUGUAGAAGGGACGAGCUGAU | 8.48 nM | 106 nM |  | 
4 | AUCAGCUCGUCAGGAUAUACAUUACUGCUUCGGCAGUGUAUUAAGAUCACAUGAGGAUCACCCAUGUAGAAGGGACGAGCUGAU | 23.2 nM | 124 nM |  | 
5 | AUCAGCUCGUCAGGAUAUACGUCACUGCGUCAGCAGUGUAGUAAGAUCACAUGAGGAUCACCCAUGUAGAAGGGACGAGCUGAU | 5.55 nM | 12 nM |  | 
6 | AUCAGCUCGUCAGGAUAUACGUCACUGCGUCAGCAGUGUGGUAAGAUCACAUGAGGAUCACCCAUGUAGAAGGGACGAGCGGAU | 14.3 nM | 279 nM |  | 
7 | AUCAGCUCGUCAGGAUAUACGUCACUGCGUCAGCUGUGUGGUAAGAUCACAUGAGGAUCACCCAUGUAGAAGGGACGAGCUGAU | 15.3 nM | 295 nM |  | 
8 | AUCAGCUCGUCAGGAUAUACGUCACUGCGUCAUCAGUGUGGUAAGAUCACAUGAGGAUCACCCAUGUAGAAGGGACGAGCUGAU | 15.5 nM | 234 nM |  | 
9 | AUCAGCUCGUCAGGAUAUACGUCACUGGGUCAGCAGUGUGGUAAGAUCACAUGAGGAUCACCCAUGUAGAAGGGACGAGCUGAU | 66.3 nM | 483 nM |  | 
10 | AUCAUGUAAGGAUAUCUGACAUGUGACUUCGGUCACUGUUCAGAGAAGGUACAUGAGGAUCACCCAUGUAGAAC | 76.7 nM | 78.6 nM |  | 
11 | AUCAUGUCAGGAUAUAUGACAUGGCUCUUCGGAGCAAGCUCAUAGAAGGGACAUGAGGAUCACCCAUGUAGAGC | 22.7 nM | 30.5 nM |  | 
12 | AUCCGGGCUAACAUGAGGAUCACCCAUGUGUUAUACUUAAUAUAGGAUAUGUUUAUACUUUUUGGGCAGAAGGAUGGCCCGGAU |  |  | 83.1 nM | 68.8 nM
13 | AUCCUGCGAGGAUAUACAUAGUUUUUUUCGUUUUGACUCGAACAUGAGGAUCACCCAUGUAGAAGGUGCUUCAC | 59.5 nM | 56 nM |  | 
14 | AUCCUGCGAGGAUAUACUUACUUUUUUUCAUUUGGUUGCGAACAUGAGGAUCACCCAUGUAGAAGGUGCAUAAC | 22.9 nM | 24.7 nM |  | 
15 | AUCGACAACAUCAUGGUGGAUCCUGAGGAUAUGAAUAGCUACAUGAGGAUCACCCAUGUCCCGCGUCAGAAGGCAGGUUUGAUC |  |  | 400 nM | 41.3 nM
16 | AUCGGAAUGUAGAAGGGUGACAUGAGGAUCACCCAUGUUCAAAUGCGUUUUUCGGUAAUUGAUCCACAGGAUAUACUGUCCGUG |  |  | 631 nM | 485 nM
17 | AUCGGCUCGUCAGGAUAUACGUCACUGCGUCAGCAGUGUGGUAAGAUCACAUGAGGAUCACCCAUGUAGAAGGGACGAGCUGAU | 13.6 nM | 268 nM |  | 
18 | AUCGGGAGAGGAUAUACAUGAGGAUCACCCAUGUUGGGAACAUCGGUUUGUUAGUUUCGUAGAAGGCUCGGGCG | 45.5 nM | 59.6 nM |  | 
19 | AUCUAAGAAUUAAUUGUGACUGACAGAAGGCAAUAGUAUGUGACCGACAUGAGGAUCACCCAUGUUGAGGAUAUGUCUUGCUAC | 7.02 nM | 22.4 nM |  | 
20 | AUCUCAGGACGAGGAUAUCAAUACAUGAGGAUCACCCAUGUAUGACUACUGUGAUCCUUUAAGGCUGAGAAGGCGUCCCAAAUG | 20.2 nM | 60.8 nM |  | 
21 | AUCUCAGGACGAGGAUAUCAAUACAUGAGGAUCACCCAUGUAUGAUUACUGUGAUCCUUCAAGGCUGAGAAGGCGUCCCAAAUG | 12.2 nM | 27 nM |  | 

Row | Sequence | apparent Kd [1] | apparent Kd [2] | apparent Kd [3] | apparent Kd [4]
22 | AUCUUGUAAGGAUAUCUGACAAGUGACGAAAGUCACAGUUCAGAGAAGGUACAUGAGGAUCACCCAUGUAGAAC | 17.6 nM | 20.3 nM |  | 
23 | AUGACAGGCAGAGCGCAACGGCGAACAUGAGGAUCACCCAUGUAGGAUAUGCUACACAAAGUGUAGCAGAAGGACAUGCGACGA | 48.3 nM | 206 nM |  | 
24 | AUGAGUAAAGCAGGAUAUCUAUUGUCUCUGUAACAUGAGGAUCACCCAUGUAGAGAAGGGCUAAGUCUUACUCUUCGGAGUUGA | 14.2 nM | 13.7 nM |  | 
25 | AUGCGUGGCUAGGAUAUUGAGGAAAUUAGUCAGCGAGAAGGAGCCACAUGAGGAUCACCCAUGUGGUGAAGCUC | 15.5 nM | 60.3 nM |  | 
26 | AUGGAUAUCACAGGAUAUGAUAUGGAUACCAUAUCAGAAGGGUGAUCCAUCCUCUGUAAAUACAUGAGGAUCACCCAUGUGUCC |  |  | 15.6 nM | 15.6 nM
27 | AUGGUGUGAUAGGAUAUUGCUGGGUCAACCUUUUAAGAAGGGUCUACAUGAGGAUCACCCAUGUGGGUGUCCCU | 65.3 nM | 60.2 nM |  | 
28 | AUGGUUCGAUUAGGAUAUUAUAGAUUGAAUAGUAUGAUUUACAUGAGGAUCACCCAUGUUACAUAUAAGAAGGAAUCGAAUCAU | 20.1 nM | 11.6 nM |  | 
29 | AUGUGAGCAGGAUAUGCAGGUGUGCCGGAAGAAAGAAGAGGACAUGAGGAUCACCCAUGUAGAAGGGCUAGCCC | 49 nM | 31.3 nM |  | 
30 | AUGUGGUUCCCGGCCAUCGUGUACGAGGAUAUCCUCGAACAUGAGGAUCACCCAUGUAACGUUGUGGAGAAGGCGUACGCUUGG |  |  | 130 nM | 7.73 nM
31 | AUGUUACAUGAGGAUCACCCAUGUGAGGAUAUGUGUACUGGUAAAAAAGUGUUUGGCCACAGAAGGCAUUUGGG | 50.4 nM | 148 nM |  | 
32 | AUGUUUCAUGUAGGAUAUGCAUAGCGUUGCUAUGCAGAAGGACAUGAGGAUCACCCAUGUAUAUUAUCAUUACAUAUCAUACAU | 45.7 nM | 546 nM |  | 
33 | AUUAAGAAUGAAGGAUAUCUAAGCGUAAACAAAAGAGAAGGUCAAUAGUACAUGAGGAUCACCCAUGUUAGAAUAGAUGGGAUA | 117 nM | 103 nM |  | 
34 | AUUAUACAUGAGGAUCACCCAUGUAAUUAAUUAAUUAAGAUCAAGGAUAUCAGCUCGUUUAGAGCUGAGAAGGUGAUCACAUGU |  |  | 356 nM | 295 nM
35 | AUUAUAUAGGAAGGAUAUAGAAUAUUAUUUUAACAUGAGGAUCACCCAUGUAACCUUAUGUGUAGCUAGAAGGUCCAUUUAUUA | 97.5 nM | 153 nM |  | 
36 | AUUAUGACCGAGUUAUAGUUCCUAACAUGAGGAUCACCCAUGUAGGAUAUCAGCACGAUAAGUGCUGAGAAGGACAUCUCGGUC | 13.3 nM | 13.9 nM |  | 
37 | AUUAUUUAUAGUUAUUGGUAAUUGACAGAAGGUGAAAGUGUCACAUGAGGAUCACCCAUGUUCUUCAAGGAUAUGUUGGUUUAC |  |  | 37.6 nM | 8.4 nM
38 | AUUCGACAUGAGGAUCACCCAUGUAAGGAUAUGAUAGUUCUGAUAAGGGCUAGCCUAUUCAGAAGGUACGUGGC | 35.5 nM | 31.4 nM |  | 
39 | AUUCGUGAGUAGGAUAUGCUGUUGCCAGAACGAGUAGAAGGACUCACAUGAGGAUCACCCAUGUGGUGUCUAAG | 19.9 nM | 170 nM |  | 
40 | AUUGAGUGGUCAGGAUAUGUACGGCCUACCGCACAUGAGGAUCACCCAUGUCGCCAAGGAGGACGACAGAAGGGACAACGAAUG |  |  | 43.5 nM | 8.83 nM
41 | AUUGUGUUAGGAUAUGCUUAUGCUGGGUAGUCCAGUAUGGAGUAGAAGGGACAUGAGGAUCACCCAUGUGCUCA | 20.9 nM | 21.2 nM |  | 
42 | AUUGUGUUAGGAUAUGCUUAUGGUGGAUAGUCCAGUAUGAUGUAGAAGGGACAUGAGGAUCACCCAUGUGCUGA | 46.9 nM | 48.5 nM |  | 
